The text below walks through data of ChEMBL document CHEMBL1275586, “Phenotypic susceptibility to bevirimat in isolates from HIV-1-infected patients without prior exposure to bevirimat” (Antimicrob Agents Chemother, 2010).

Assay [1] has as its system Human immunodeficiency virus 1. The experiment in a line: Antiviral activity against antiretroviral-pretreated Human immunodeficiency virus 1 isolate 12 harboring Gag-capsid G357S and V362I mutant gene infected in human MT-2 cells by XTT assay relative to wild-type. Format: functional, MT2. In short, it runs like this:
(§1)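 Patient-derived Gag fragments were pooled as bacterial colonies to keep quasispecies diversity and ligated into the pXXLAI (HIV-1 LAI) backbone. Virus was made by transfecting 293T cells and harvesting supernatant 2 days later. MT-2 cells were infected at 37°C with an inoculum titrated to give an XTT signal-to-noise of 2.5–4.0. Cells were plated into drug dilutions, incubated 5 days at 37°C, and read by XTT absorbance (450−650 nm). EC50 was taken from percent cell death and expressed as fold change versus wild-type LAI.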
On the technique in general: Tetrazolium dyes change colour on reduction, which living cells bring about.

In assay [2] the test system is Human immunodeficiency virus 1. In words: Antiviral activity against Human immunodeficiency virus 1 isolate 33 harboring Gag-SP1 S368G, V370M and S373T mutant gene infected in human MT-2 cells by XTT assay relative to wild-type. Format: functional, MT2. The procedure, abridged:
(§2)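 Patient Gag-protease (SfoI-XmaI) fragments were ligated into the pXXLAI backbone, with colonies pooled to keep quasispecies. Virus came from 293T transfection, harvested at 2 days. MT-2 infection at 37°C used an input giving XTT signal-to-noise of 2.5–4.0 (≈MOI 0.001). Cells at ≈17,000/well with drug dilutions, 5 days, 37°C; XTT 1 h, A450–650. EC50 from % cell death; fold change vs wild-type LAI.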

In assay [3] the test system is Human immunodeficiency virus 1. In words: Antiviral activity against antiretroviral-pretreated PI-resistant Human immunodeficiency virus 1 isolate 4 harboring Gag-capsid G357S mutant gene and Gag-Sp-1 N372A, A374T and T375N mutant gene infected in human MT-2 cells by XTT assay relative to wild-type.
For assay [4], the system named is Human immunodeficiency virus 1. The experiment in a line: Antiviral activity against antiretroviral-pretreated PI-resistant Human immunodeficiency virus 1 isolate 27 harboring infected in human MT-2 cells by XTT assay relative to wild-type.
Assay [5] concerns Human immunodeficiency virus 1. The experiment in a line: Antiviral activity against Human immunodeficiency virus 1 isolate 8 harboring Gag-SP1 V362I mutant infected in human MT-2 cells by XTT-assay relative to wild-type. Format: functional, MT2. The procedure, abridged: as §2
In assay [6] the test system is Human immunodeficiency virus 1. In words: Antiviral activity against antiretroviral-pretreated Human immunodeficiency virus 1 isolate 22 infected in human MT-2 cells by XTT assay relative to wild-type. Format: functional, MT2. The procedure, abridged:
as §1

The subject of assay [7] is Human immunodeficiency virus 1. The experiment in a line: Antiviral activity against antiretroviral-pretreated PI-resistant Human immunodeficiency virus 1 isolate 25 harboring Gag-capsid G357S mutant gene and Gag-SP-1 […] mutant gene infected in human MT-2 cells by XTT assay relative to wild-type. Format: functional, MT2. In short, it runs like this: as §1
Assay [8] relates to Human immunodeficiency virus 1. The experiment in a line: Antiviral activity against Human immunodeficiency virus 1 isolate 34 harboring Gag-capsid G357S mutant gene and Gag-SP1 V370A, N372T, S373P and T375A mutant gene infected in human MT-2 cells by XTT assay relative to wild-type. Format: functional, MT2. The procedure, abridged:
as §2

The test system of assay [9] is Human immunodeficiency virus 1. In words: Antiviral activity against Human immunodeficiency virus 1 LAI Gag-[…] V362I mutant infected in human MT-2 cells by XTT-assay relative to wild-type. Format: functional, MT2. In short, it runs like this:
(§3)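 Site-directed mutants were made by two-round overlap PCR into the pXXLAI (HIV-1 LAI) backbone from an individual clone, then transfected into 293T cells, with supernatant harvested at 2 days. MT-2 cells were infected at an input giving an XTT signal-to-noise of 2.5–4.0, plated at ≈17,000 cells/well with drug dilutions, and read by XTT after 5 days. EC50 from % cell death; fold change vs wild-type LAI.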

In assay [10] the test system is Human immunodeficiency virus 1. In words: Antiviral activity against antiretroviral-pretreated PI-resistant Human immunodeficiency virus 1 isolate 5 harboring Gag-SP1 Q369H and T375N mutant gene infected in human MT-2 cells by XTT assay relative to wild-type. Format: functional, MT2. In short, it runs like this: as §1
Assay [11] has as its system Human immunodeficiency virus 1. The experiment in a line: Antiviral activity against Human immunodeficiency virus 1 isolates harboring Gag-SP-1 V370A mutant gene relative to wild-type. Format: functional. In short, it runs like this:
as §3

The subject of assay [12] is Human immunodeficiency virus 1. In words: Antiviral activity against Human immunodeficiency virus 1 isolate 36 harboring Gag-SP1 […], A374N and T375A mutant gene infected in human MT-2 cells by XTT assay relative to wild-type. Format: functional, MT2. The procedure, abridged:
as §2

Assay [13] deals with Human immunodeficiency virus 1. The experiment in a line: Antiviral activity against Human immunodeficiency virus 1 isolate 1 harboring Gag-SP-1 S368, V370 and deletion at T371 in Gag-SP-1 mutant infected in human MT-2 cells by XTT-assay relative to wild-type. Format: functional, MT2. In short, it runs like this: as §2
Assay [14] concerns Human immunodeficiency virus 1. The experiment in a line: Antiviral activity against antiretroviral-pretreated PI-resistant Human immunodeficiency virus 1 isolate 23 harboring Gag-capsid G357S and V362I mutant gene, Gag-SP-1 V370A and T375A mutant gene and deletion at T371 in Gag-SP-1 infected in human MT-2 cells by XTT assay relative to wild-type. Format: functional, MT2. The procedure, abridged:
as §1

For assay [15], the system named is Human immunodeficiency virus 1. In words: Antiviral activity against Human immunodeficiency virus 1 isolates harboring deletion at T371 in Gag-SP-1 relative to wild-type. Format: functional. The procedure, abridged:
as §3

Assay [16] has as its system Human immunodeficiency virus 1. In words: Antiviral activity against antiretroviral-pretreated PI-resistant Human immunodeficiency virus 1 isolate 28 infected in human MT-2 cells by XTT assay relative to wild-type. Format: functional, MT2. The procedure, abridged:
as §1

Assay [17] deals with Human immunodeficiency virus 1. In words: Antiviral activity against antiretroviral-pretreated PI-resistant Human immunodeficiency virus 1 isolate 20 harboring Gag-capsid G357S mutant gene and Gag-SP1 Q369H and I376V mutant gene infected in human MT-2 cells by XTT assay relative to wild-type. Format: functional, MT2. In short, it runs like this: as §1
Assay [18] relates to Human immunodeficiency virus 1. In words: Antiviral activity against Human immunodeficiency virus 1 isolate 32 harboring Gag-SP1 V370I and N372G mutant gene infected in human MT-2 cells by XTT assay relative to wild-type. Format: functional, MT2. In short, it runs like this:
as §2

Assay [19] has as its system Human immunodeficiency virus 1. In words: Antiviral activity against Human immunodeficiency virus 1 LAI infected in human MT-2 cells by XTT-assay. Format: functional, organism-based. The conditions noted are these: MT2. In short, it runs like this:
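Recombinant virus produced by transfecting 7 μg viral plasmid (pXXLAI backbone; patient-derived SfoI-XmaI fragment for isolates) into 293T cells. Supernatant harvested 2 days later. 2.4 million MT-2 cells infected at 37°C with virus giving XTT signal-to-noise 2.5–4.0, then plated ≈17,000 cells/well with drug dilutions. After 5 days at 37°C, 5% CO2, 1.67 mg/ml XTT added for 1 h. A450–A650 read; EC50 from cell-death curves.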

The test system of assay [20] is Human immunodeficiency virus 1. In words: Antiviral activity against Human immunodeficiency virus 1 isolate 30 infected in human MT-2 cells by XTT assay relative to wild-type. Format: functional, MT2.
Assay [21] relates to Human immunodeficiency virus 1. The experiment in a line: Antiviral activity against Human immunodeficiency virus 1 isolate 31 harboring Gag-SP1 V370A, T371S, N372A/T, A374N/T and I376V mutant gene infected in human MT-2 cells by XTT assay relative to wild-type. Format: functional, MT2. In short, it runs like this:
as §2

The subject of assay [22] is Human immunodeficiency virus 1. In words: Antiviral activity against antiretroviral-pretreated PI-resistant Human immunodeficiency virus 1 isolate 10 harboring deletion at T371 of Gag-SP-1 and Gag-Sp-1 V370I, S373P and I376V mutant gene infected in human MT-2 cells by XTT assay relative to wild-type. Format: functional, MT2. The procedure, abridged: as §1

Broadly, the EC50 is the concentration that produces a half-maximal response. Low readings indicate higher potency in that assay, high ones lower potency in that assay. Consider `C=C(C)[C@@H]1CC[C@]2(C(=O)O)CC[C@]3(C)[C@H](CC[C@@H]4[C@@]5(C)CC[C@H](OC(=O)CC(C)(C)C(=O)O)C(C)(C)[C@@H]5CC[C@]43C)[C@@H]12` [BEVIRIMAT], for which the “fold change (FC)” value is given as greater than 100 in assay [1]; greater than 100 in assay [2]; greater than 100 in assay [3]; 36 in assay [4]; greater than 100 in [5]; 0.7 in [6]. For the same molecule, the “fold change (FC)” value in assay [7] was 11; in [8], greater than 100; in assay [9], greater than 100; in [10], 2.2; in assay [11] it was greater than 151.4; in assay [12], 1.8. Also, the “fold change (FC)” value in [13] is given as 0.6; in assay [14] it was greater than 100; in assay [15] it was 52.2; in assay [16] it was 1.3; in [17] it was 2.1; in [18] it was 0.9. Further, the “fold change (FC)” value is recorded as 5.2 in assay [20], greater than 100 in [21] and greater than 100 in assay [22]. The molecule also came in with an EC50 in [19] of 34 nM.
